The target in test [1] is Wee1-like protein kinase (Homo sapiens) (UniProt P30291). As to the kind of experiment: Inhibition of WEE1 (unknown origin).
The subject of test [2] is K562. The experiment in a line: Induction of apoptosis in human K562 cells assessed as increase in phosphorylated Bcl2 level at 1.25 to 20 uM after 24 hrs by immunoblotting. The test is classed as functional, cell-based. A digest of the protocol: (§1)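 Cells treated 24 h with a range of doses, with 1 μM doxorubicin as control. Cells were harvested into Laemmli buffer, run on SDS-PAGE and blotted to nitrocellulose. Membranes were probed overnight with primary antibodies (PARP, Ser139-phospho-H2AX, Bcl-2, β-actin loading control), then peroxidase secondaries, with ECL detection on a CCD imager.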
Background: A western blot detects proteins with antibodies after separation by electrophoresis.

The test system of test [3] is MCF7. The experiment in a line: Cell cycle arrest in human MCF7 cells assessed as accumulation at sub G1 phase at 10 uM after 24 hrs by propidium iodide staining-based flow cytometric analysis (reference value: 7.1%). The test is classed as functional. A digest of the protocol: (§2)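 MCF-7 cells in DMEM with 10% FBS and penicillin/streptomycin at 37 °C, 5% CO2. Asynchronous cells were treated 24 h, PBS-washed, trypsinized and quenched with 0.1% trypsin inhibitor. Staining used 5× citrate/IGEPAL/spermine/Tris buffer (pH 7.6) with 50 μg/mL propidium iodide. DNA content was read by 488 nm flow cytometry and cell-cycle phases modelled.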
In general terms: In flow cytometry, cells or beads pass a laser one at a time.

Test [4] addresses Death-associated protein kinase 3 (Homo sapiens) (UniProt O43293). As to the kind of experiment: Inhibition of DAPK3 (unknown origin).
Test [5] has as its system MCF7. The experiment in a line: Induction of apoptosis in human MCF7 cells assessed as increase in gammaH2AX level at 1.25 to 20 uM after 24 hrs by immunoblotting. In kind it is functional, cell-based. In short, it runs like this: as §1
The target of test [6] is Serine/threonine-protein kinase PLK2 (Homo sapiens) (UniProt Q9NYY3). The experiment in a line: Inhibition of PLK2 (unknown origin).
Serine/threonine-protein kinase PLK2 (Homo sapiens), sequence (Q9NYY3 whole entry, looked up): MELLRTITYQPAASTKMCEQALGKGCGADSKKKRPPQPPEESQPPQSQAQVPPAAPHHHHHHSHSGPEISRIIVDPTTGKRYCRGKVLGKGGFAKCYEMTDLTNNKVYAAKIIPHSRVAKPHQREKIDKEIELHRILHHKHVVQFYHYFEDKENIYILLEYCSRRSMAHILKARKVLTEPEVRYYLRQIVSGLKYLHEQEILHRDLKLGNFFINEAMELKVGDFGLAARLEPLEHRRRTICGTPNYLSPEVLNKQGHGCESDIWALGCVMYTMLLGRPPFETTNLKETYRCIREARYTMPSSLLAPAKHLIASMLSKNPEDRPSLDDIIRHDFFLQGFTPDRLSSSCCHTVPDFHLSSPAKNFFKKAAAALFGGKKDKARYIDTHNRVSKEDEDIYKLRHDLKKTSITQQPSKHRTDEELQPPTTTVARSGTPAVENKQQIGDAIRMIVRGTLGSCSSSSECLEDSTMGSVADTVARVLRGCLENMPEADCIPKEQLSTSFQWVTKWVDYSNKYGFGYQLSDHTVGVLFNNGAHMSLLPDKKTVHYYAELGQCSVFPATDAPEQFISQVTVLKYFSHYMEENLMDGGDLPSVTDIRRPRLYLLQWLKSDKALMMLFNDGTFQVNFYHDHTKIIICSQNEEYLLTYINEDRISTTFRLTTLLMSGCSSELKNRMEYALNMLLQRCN
Test [7] deals with K562. The experiment in a line: Cell cycle arrest in human K562 cells assessed as accumulation at G1 phase at 10 uM after 24 hrs by propidium iodide staining-based flow cytometric analysis (reference value: 34.6%). The test is classed as functional.
The subject of test [8] is MCF7. As to the kind of experiment: Cell cycle arrest in human MCF7 cells assessed as accumulation at G2/M phase at 10 uM after 24 hrs by propidium iodide staining-based flow cytometric analysis (reference value: 5.3%). In kind it is functional. A digest of the protocol:
as §2

The target of test [9] is Serine/threonine-protein kinase Nek4 (Homo sapiens) (UniProt P51957). As to the kind of experiment: Inhibition of NEK4 (unknown origin).
Serine/threonine-protein kinase Nek4 (Homo sapiens), sequence (P51957 whole entry, looked up): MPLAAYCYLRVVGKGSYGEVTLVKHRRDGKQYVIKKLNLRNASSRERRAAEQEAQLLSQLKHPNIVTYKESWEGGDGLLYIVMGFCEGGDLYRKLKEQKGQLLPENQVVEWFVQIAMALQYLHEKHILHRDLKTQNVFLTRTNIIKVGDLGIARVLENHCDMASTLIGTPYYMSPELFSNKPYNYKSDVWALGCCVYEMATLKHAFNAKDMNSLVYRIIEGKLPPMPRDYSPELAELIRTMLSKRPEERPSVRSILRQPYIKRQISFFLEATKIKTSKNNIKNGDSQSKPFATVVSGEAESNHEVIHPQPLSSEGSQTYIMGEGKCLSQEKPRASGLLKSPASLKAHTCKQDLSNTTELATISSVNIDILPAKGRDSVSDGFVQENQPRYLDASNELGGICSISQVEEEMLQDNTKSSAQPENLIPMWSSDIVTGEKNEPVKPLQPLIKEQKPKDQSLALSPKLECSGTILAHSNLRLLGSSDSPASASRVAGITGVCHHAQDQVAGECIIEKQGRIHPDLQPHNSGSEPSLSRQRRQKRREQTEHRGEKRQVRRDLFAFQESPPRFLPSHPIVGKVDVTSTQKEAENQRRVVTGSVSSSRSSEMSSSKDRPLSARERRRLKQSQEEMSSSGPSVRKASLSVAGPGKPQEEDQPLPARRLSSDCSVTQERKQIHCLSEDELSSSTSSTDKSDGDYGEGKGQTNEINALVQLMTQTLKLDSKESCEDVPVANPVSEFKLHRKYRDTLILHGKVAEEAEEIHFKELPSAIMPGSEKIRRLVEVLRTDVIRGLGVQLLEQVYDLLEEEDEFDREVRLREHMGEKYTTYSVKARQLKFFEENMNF
Test [10] concerns the target T1, Serine/threonine-protein kinase Chk1 (Homo sapiens) (UniProt O14757).
T1 sequence (whole entry): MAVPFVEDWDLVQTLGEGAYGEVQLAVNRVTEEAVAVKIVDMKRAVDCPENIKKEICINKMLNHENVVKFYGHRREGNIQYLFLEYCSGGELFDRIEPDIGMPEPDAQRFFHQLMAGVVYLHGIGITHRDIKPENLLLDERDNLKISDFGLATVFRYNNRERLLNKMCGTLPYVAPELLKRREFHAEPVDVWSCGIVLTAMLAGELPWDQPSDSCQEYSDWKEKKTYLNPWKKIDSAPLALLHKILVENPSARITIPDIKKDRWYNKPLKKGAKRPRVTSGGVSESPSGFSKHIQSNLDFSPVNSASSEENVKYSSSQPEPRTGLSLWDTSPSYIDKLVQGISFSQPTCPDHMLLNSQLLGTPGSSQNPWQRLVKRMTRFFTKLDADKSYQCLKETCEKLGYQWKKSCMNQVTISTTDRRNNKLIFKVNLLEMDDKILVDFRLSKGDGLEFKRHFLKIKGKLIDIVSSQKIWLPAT
As to the kind of experiment: Inhibition of CHK1 (unknown origin).

Test [11] has as its target T2, Aurora kinase A (Homo sapiens) (UniProt O14965).
T2 sequence (whole entry): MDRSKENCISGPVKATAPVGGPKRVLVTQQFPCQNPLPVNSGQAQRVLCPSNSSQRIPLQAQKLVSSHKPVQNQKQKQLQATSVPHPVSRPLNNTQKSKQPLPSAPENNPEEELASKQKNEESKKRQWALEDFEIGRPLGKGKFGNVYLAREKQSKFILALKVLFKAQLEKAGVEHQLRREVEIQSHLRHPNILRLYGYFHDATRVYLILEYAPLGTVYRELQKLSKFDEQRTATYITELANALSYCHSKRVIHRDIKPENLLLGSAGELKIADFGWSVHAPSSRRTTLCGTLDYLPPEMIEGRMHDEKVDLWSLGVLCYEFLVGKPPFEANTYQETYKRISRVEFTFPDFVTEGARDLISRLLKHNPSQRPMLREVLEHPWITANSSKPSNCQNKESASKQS
The experiment in a line: Inhibition of Aurora A (unknown origin).

In test [12] the test system is K562. The experiment in a line: Cell cycle arrest in human K562 cells assessed as accumulation at G2/M phase at 10 uM after 24 hrs by propidium iodide staining-based flow cytometric analysis (reference value: 15%). The test is classed as functional.
Test [13] relates to MCF7. The experiment in a line: Growth inhibition of human MCF7 cells after 72 hrs by Calcein AM dye based fluorescence assay. In kind it is functional. Particulars: MCF7, 72 h. A digest of the protocol: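 Cells in DMEM with 10% FBS at 37 °C, 5% CO2, treated in triplicate with six doses for 72 h. Calcein AM was added for 1 h and live-cell fluorescence read at 485/538 nm. GI50 was taken from dose-response curves.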

The subject of test [14] is MCF7. As to the kind of experiment: Cell cycle arrest in human MCF7 cells assessed as accumulation at G1 phase at 10 uM after 24 hrs by propidium iodide staining-based flow cytometric analysis (reference value: 60.7%). The test is classed as functional. In short, it runs like this: as §2

The source made the active and inactive calls. No cut-off for these calls is given here.

For orientation: GI50 means the concentration that inhibits growth by half.

Death-associated protein kinase 3 (Homo sapiens), sequence (O43293 whole entry, looked up): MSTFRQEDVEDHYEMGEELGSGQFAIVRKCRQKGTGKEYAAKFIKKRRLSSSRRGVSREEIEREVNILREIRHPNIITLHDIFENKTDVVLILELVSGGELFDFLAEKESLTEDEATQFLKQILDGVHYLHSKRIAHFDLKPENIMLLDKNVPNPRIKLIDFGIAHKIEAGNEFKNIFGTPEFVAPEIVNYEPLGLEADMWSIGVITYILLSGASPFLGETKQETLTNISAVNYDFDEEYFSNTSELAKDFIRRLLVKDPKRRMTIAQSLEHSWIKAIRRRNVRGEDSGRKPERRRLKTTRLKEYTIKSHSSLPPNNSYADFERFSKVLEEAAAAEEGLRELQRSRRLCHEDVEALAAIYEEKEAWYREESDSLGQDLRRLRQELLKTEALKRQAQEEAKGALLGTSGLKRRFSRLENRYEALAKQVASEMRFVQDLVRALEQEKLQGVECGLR
Wee1-like protein kinase (Homo sapiens), sequence (P30291 whole entry, looked up): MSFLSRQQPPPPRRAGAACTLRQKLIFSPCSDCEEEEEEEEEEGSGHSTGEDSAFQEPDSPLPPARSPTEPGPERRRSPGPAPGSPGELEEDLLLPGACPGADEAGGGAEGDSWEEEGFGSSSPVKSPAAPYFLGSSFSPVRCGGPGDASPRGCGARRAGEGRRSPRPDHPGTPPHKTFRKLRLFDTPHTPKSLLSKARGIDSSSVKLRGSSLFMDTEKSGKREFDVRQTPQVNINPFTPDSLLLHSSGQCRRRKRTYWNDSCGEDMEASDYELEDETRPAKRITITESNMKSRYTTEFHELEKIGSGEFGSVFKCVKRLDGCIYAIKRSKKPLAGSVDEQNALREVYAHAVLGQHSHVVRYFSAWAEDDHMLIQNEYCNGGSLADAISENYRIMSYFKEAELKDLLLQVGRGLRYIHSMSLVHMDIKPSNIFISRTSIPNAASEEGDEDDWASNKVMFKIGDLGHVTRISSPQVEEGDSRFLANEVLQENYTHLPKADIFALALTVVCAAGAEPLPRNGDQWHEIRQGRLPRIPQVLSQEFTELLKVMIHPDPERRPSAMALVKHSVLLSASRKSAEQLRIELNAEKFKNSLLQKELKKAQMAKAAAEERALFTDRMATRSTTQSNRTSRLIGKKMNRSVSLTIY

With `CCCCCc1cc2nn(-c3ccccc3)cc2cn1`, the inhibition result in [1], in test [4], in [6], in test [9], in [10] and in [11] was “inactive” throughout. For the same compound, the outcome in test [2] and in test [5] was Active. Further, the Activity worked out at 50.3% in test [3]; 14.8% in [7]; 55.6% in test [8]; 82% in [12]; 18.1% in [14]. In addition, the GI50 in test [13] is 11.8 µM.
